Test results reported in ChEMBL document CHEMBL4673305, “Azodyrecins A-C: Azoxides from a Soil-Derived Streptomyces Species” (J Nat Prod, 2020).
pIC50: −log10 of the molar value. Active and inactive are the calls of the source. The calls are words filed in the database; no cut-off is given here.

Assays:
Vibrio anguillarum = experiment: Antimicrobial activity against Vibrio anguillarum 90-11-287 assessed as reduction in microbial growth after 24 hrs by agar well diffusion assay; format: functional, organism-based
Procedure, shortened: (§1)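 Agar well diffusion on Instant Ocean agar (3% Instant Ocean, 3.33 g/L casamino acids, 4 g/L glucose, 10 g/L agar) seeded with pathogen. Wells 4 mm in diameter, 32-38 mm apart, each got 30 µL of a 100 µg/100 µL MeOH solution. Medium and MeOH wells were controls; the positive control was sterile-filtered supernatant of tropodithietic acid-producing Phaeobacter inhibens DSM17395. Incubated 24 h at 25 °C; inhibition zone diameter measured.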

Candida albicans = experiment: Antifungal activity against Candida albicans IBT 654.38 assessed as reduction in microbial growth after 16 to 24 hrs by agar well diffusion assay; format: functional, organism-based; settings: time 16-24 hrs, in the assay text read “paper disk diffusion assay” for “agar well diffusion assay”
Procedure, shortened: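 Disk diffusion: a glucose–peptone agar base layer (pH 4.8) was inoculated with the yeast. 6 mm paper disks carried 80 µg compound applied in CH2Cl2 and were dried under sterile conditions before placing. Incubated 28 °C for 16–24 h; inhibition zone diameter measured.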

HL-60 = experiment: Cytotoxicity against human HL-60 cells assessed as reduction in cell viability after 48 hrs by AlamarBlue assay; format: functional, cell-based
Procedure, shortened: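 HL-60 cells grown at 37 °C, 5% CO2, seeded at 2 x 10⁵ cells/mL. Compound in DMSO was dispensed acoustically at 10 concentrations (top 10 µM, 1:2 dilutions). After 48 h, AlamarBlue was added for a further 5 h and fluorescence read (ex 544/em 590 nm). DMSO-only wells served as maximal growth; medium-only wells gave background correction.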

Staphylococcus aureus = experiment: Antimicrobial activity against Staphylococcus aureus 8325 assessed as reduction in microbial growth after 24 hrs by agar well diffusion assay; format: functional, organism-based; procedure, shortened: as §1
[1] = Toxicity in Artemia salina assessed as mortality at 10 ug/ml after 24 hrs by Meyer method; settings: at 10 µg/mL
Procedure, shortened: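 Brine shrimp test after Meyer, modified. Artemia salina eggs were hatched in artificial seawater. Tubes held 30–40 nauplii in 4.95 mL seawater, plus 50 µL DMSO solution of compound (final 10 µg/mL). Elaiophylin was the positive control and DMSO alone the negative control. Mortality was scored after 24 h.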

| Structure (SMILES) | Activity (Vibrio anguillarum) | Activity (Candida albicans) | IC50 (HL-60; hl-60) | Activity (Staphylococcus aureus) | mortality at 24 h, 10 ug/ml [1] | pIC50 (HL-60; Homo sapiens, HL-60, 48 h, read-out: IC50) |
| --- | --- | --- | --- | --- | --- | --- |
| COC(=O)[C@H](C)/N=[N+]([O-])/C=C\CCCCCCCCCC(C)C | inactive | inactive | Nd(Unstable) | inactive | 100% | – |
| COC(=O)[C@H](C)/N=[N+]([O-])/C=C/CCCCCCCCCC(C)C | inactive | – | – | inactive | – | – |
| CCC(C)CCCCCCCCC/C=C\[N+]([O-])=N\[C@@H](C)C(=O)OC (some centres undefined) | – | – | – | – | – | 5.66 |
| CC[C@@H]1[C@@H](C)O[C@@](O)([C@@H](C)[C@H](O)[C@H](C)[C@H]2OC(=O)/C=C/C=C/[C@H](C)[C@@H]([C@@H](C)[C@@H](O)[C@H](C)[C@@]3(O)C[C@@H](O[C@H]4C[C@H](O)[C@H](O)[C@H](C)O4)[C@H](CC)[C@@H](C)O3)OC(=O)/C=C/C=C/[C@@H]2C)C[C@H]1O[C@H]1C[C@H](O)[C@H](O)[C@H](C)O1 | – | – | – | – | 78% | – |
